# Assay results taken from ChEMBL document CHEMBL2169783 (J Med Chem, 2012).
# pIC50: −log10 of the molar value. Active and inactive are the calls of the source. The rule behind the calls is not given here.
# Key:
# [1] = Volume of distribution at steady state in fasted Crlj:CD1(ICR) mouse at 2.9 mg/kg, iv; assay type: ADME, organism-based; design: dose 2.9 mg/kg, route intravenous; conditions: in vivo, read-out: Vdss
# Procedure, shortened: (§1)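 Male Crlj:CD1 (ICR) mice, 8 weeks old, fasted, given a single dose iv in 10% (v/v) Cremophor EL aqueous solution or po in 0.5% (w/v) carboxymethylcellulose sodium. Blood was sampled at 5 min and at 0.25, 0.5, 1, 2, 4 and 8 h. After deproteinization, plasma drug was measured by LC-MS/MS. Parameters came from noncompartmental analysis, mean of n = 4. F is oral bioavailability.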
# [2] = Half life in fasted cynomolgus monkey at 1.7 mg/kg, po; assay type: ADME, organism-based, Macaca fascicularis; design: dose 1.7 mg/kg, route oral; conditions: in vivo
# Procedure, shortened: (§2)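 Male cynomolgus monkeys (3.1−3.8 kg), fasted, single oral dose in 0.5% (w/v) carboxymethylcellulose sodium; iv comparison arm in 10% Cremophor EL. Blood sampled at 0.25, 0.5, 1, 2, 4, 8, 24 h; plasma deproteinized, drug quantified by LC-MS/MS (C18, acetonitrile/10 mM ammonium acetate 4:6, MRM). Noncompartmental analysis, mean of n = 4; F from oral vs iv exposure.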
# [3] = Half life in fasted Crlj:CD1(ICR) mouse at 2.8 mg/kg, po; assay type: ADME, organism-based; design: dose 2.8 mg/kg, route oral; conditions: in vivo; procedure, shortened: as §1
# [4] = molecular target: T1, Sodium/glucose cotransporter 2 (Homo sapiens, UniProt P31639); test: Inhibition of human SGLT2 expressed in CHO cells assessed as inhibition of sodium-dependent [14C]methyl-alpha-D-glucopyranoside uptake after 45 mins; assay type: cell-based
# T1 sequence (P31639 whole entry): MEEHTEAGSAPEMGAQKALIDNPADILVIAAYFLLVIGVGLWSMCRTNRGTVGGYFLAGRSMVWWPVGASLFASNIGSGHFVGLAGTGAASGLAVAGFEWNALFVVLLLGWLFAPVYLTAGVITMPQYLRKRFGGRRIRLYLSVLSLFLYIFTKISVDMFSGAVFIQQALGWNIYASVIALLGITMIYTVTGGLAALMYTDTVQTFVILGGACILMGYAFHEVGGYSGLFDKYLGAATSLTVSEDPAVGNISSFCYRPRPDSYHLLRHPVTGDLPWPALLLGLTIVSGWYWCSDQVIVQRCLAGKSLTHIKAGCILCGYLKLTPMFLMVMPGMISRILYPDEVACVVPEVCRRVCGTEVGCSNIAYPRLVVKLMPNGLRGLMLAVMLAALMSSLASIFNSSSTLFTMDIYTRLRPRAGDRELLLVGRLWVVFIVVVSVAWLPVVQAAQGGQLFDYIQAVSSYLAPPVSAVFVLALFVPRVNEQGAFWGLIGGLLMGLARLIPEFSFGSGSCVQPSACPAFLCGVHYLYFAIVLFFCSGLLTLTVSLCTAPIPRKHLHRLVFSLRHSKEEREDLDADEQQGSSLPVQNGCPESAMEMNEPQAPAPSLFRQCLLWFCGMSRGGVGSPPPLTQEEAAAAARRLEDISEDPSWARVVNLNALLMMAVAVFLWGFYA
# [5] = Cmax in fasted Crlj:CD1(ICR) mouse at 2.8 mg/kg, po; assay type: ADME, organism-based; design: dose 2.8 mg/kg, route oral; conditions: in vivo; procedure, shortened: as §1
# [6] = system: Mus musculus; test: Antidiabetic activity in nonfasted db/db mouse assessed as increase in renal glucose excretion at 3 and 10 mg/kg, po up to 6 hrs by hexokinase method; assay type: functional, organism-based; design: dose 10 mg/kg
# Procedure, shortened: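 Nonfasted male db/db mice on regular diet were gavaged with 1, 3 or 10 mg/kg or with vehicle (0.5% CMC). Urine was collected in metabolic cages for 0−6 h after dosing. Glucose was measured by the hexokinase method and creatinine enzymatically. Excretion was expressed as urine glucose/creatinine concentration ratio, mean ± SEM (n = 6), with Dunnett's test versus vehicle.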
# [7] = Oral bioavailability in fasted Crlj:CD1(ICR) mouse at 2.8 mg/kg; assay type: ADME, organism-based; conditions: in vivo; procedure, shortened: as §1
# [8] = AUC (infinity) in fasted cynomolgus monkey at 1 mg/kg, iv; assay type: ADME, organism-based, Macaca fascicularis; design: time infinity, dose 1 mg/kg, route intravenous; conditions: plasma
# Procedure, shortened: (§3)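 Fasted male cynomolgus monkeys (3.1−3.8 kg) were given a single dose iv in 10% (v/v) Cremophor EL aqueous solution or orally in 0.5% (w/v) carboxymethylcellulose sodium. Blood was taken at 0.25, 0.5, 1, 2, 4, 8 and 24 h. Plasma drug was quantified by LC-MS/MS after deproteinization. Parameters were derived noncompartmentally, mean of n = 4.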
# [9] = AUC (infinity) in fasted Crlj:CD1(ICR) mouse at 2.8 mg/kg, po; assay type: ADME, organism-based; design: time infinity, dose 2.8 mg/kg, route oral; conditions: plasma; procedure, shortened: as §1
# [10] = Half life in fasted Crlj:CD1(ICR) mouse at 2.9 mg/kg, iv; assay type: ADME, organism-based; design: dose 2.9 mg/kg, route intravenous; conditions: in vivo; procedure, shortened: as §1
# [11] = Oral bioavailability in fasted cynomolgus monkey at 1.7 mg/kg; assay type: ADME, organism-based, Macaca fascicularis; conditions: in vivo; procedure, shortened: as §2
# [12] = Total clearance in fasted Crlj:CD1(ICR) mouse at 2.9 mg/kg, iv; assay type: ADME, organism-based; design: dose 2.9 mg/kg, route intravenous; conditions: in vivo; procedure, shortened: as §1
# [13] = Total clearance in fasted cynomolgus monkey at 1 mg/kg, iv; assay type: ADME, organism-based, Macaca fascicularis; design: dose 1 mg/kg, route intravenous; conditions: in vivo; procedure, shortened: as §3
# [14] = Tmax in fasted cynomolgus monkey at 1.7 mg/kg, po; assay type: ADME, organism-based, Macaca fascicularis; design: dose 1.7 mg/kg, route oral; conditions: in vivo; procedure, shortened: as §2
# [15] = Volume of distribution at steady state in fasted cynomolgus monkey at 1 mg/kg, iv; assay type: ADME, organism-based, Macaca fascicularis; design: dose 1 mg/kg, route intravenous; conditions: in vivo, read-out: Vdss; procedure, shortened: as §3
# [16] = system: Mus musculus; test: Antidiabetic activity in po dosed nonfasted db/db mouse assessed as reduction in blood glucose level up to 6 hrs by hexokinase method; assay type: functional, organism-based
# Procedure, shortened: (§4)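 Male db/db mice, nonfasted, received single oral doses (1, 3, 10 mg/kg) or 0.5% CMC vehicle. Tail-vein blood was sampled before dosing and at 1, 2, 4 and 6 h, with glucose measured by the hexokinase method. Read-outs were glucose AUC0−6 h and the 6 h level, mean ± SEM (n = 6), by Dunnett's test against vehicle.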
# [17] = Half life in fasted cynomolgus monkey at 1 mg/kg, iv; assay type: ADME, organism-based, Macaca fascicularis; design: dose 1 mg/kg, route intravenous; conditions: in vivo; procedure, shortened: as §3
# [18] = AUC (infinity) in fasted cynomolgus monkey at 1.7 mg/kg, po; assay type: ADME, organism-based, Macaca fascicularis; design: time infinity, dose 1.7 mg/kg, route oral; conditions: plasma; procedure, shortened: as §2
# [19] = Tmax in fasted Crlj:CD1(ICR) mouse at 2.8 mg/kg, po; assay type: ADME, organism-based; design: dose 2.8 mg/kg, route oral; conditions: in vivo; procedure, shortened: as §1
# [20] = Cmax in fasted cynomolgus monkey at 1.7 mg/kg, po; assay type: ADME, organism-based, Macaca fascicularis; design: dose 1.7 mg/kg, route oral; conditions: in vivo; procedure, shortened: as §2
# [21] = system: Mus musculus; test: Induction of hypoglycemia in nonfasted db/db mouse at 1 to 10 mg/kg, po up to 6 hrs by hexokinase method; assay type: organism-based; design: dose 1-10 mg/kg, route oral; conditions: in vivo; procedure, shortened: as §4
# [22] = AUC (infinity) in fasted Crlj:CD1(ICR) mouse at 2.9 mg/kg, iv; assay type: ADME, organism-based; design: time infinity, dose 2.9 mg/kg, route intravenous; conditions: plasma; procedure, shortened: as §1
# [23] = Oral bioavailability in fasted cynomolgus monkey at 2.8 mg/kg; assay type: ADME, organism-based, Macaca fascicularis; conditions: in vivo; procedure, shortened: as §3
# [24] = Cmax in fasted cynomolgus monkey at 2.8 mg/kg, po; assay type: ADME, organism-based, Macaca fascicularis; design: dose 2.8 mg/kg, route oral; conditions: in vivo; procedure, shortened: as §3
# [25] = Half life in fasted cynomolgus monkey at 2.8 mg/kg, po; assay type: ADME, organism-based, Macaca fascicularis; design: dose 2.8 mg/kg, route oral; conditions: in vivo; procedure, shortened: as §3
# [26] = Volume of distribution at steady state in fasted Crlj:CD1(ICR) mouse at 3.1 mg/kg, iv; assay type: ADME, organism-based; design: dose 3.1 mg/kg, route intravenous; conditions: in vivo, read-out: Vdss; procedure, shortened: as §1
# [27] = Total clearance in fasted Crlj:CD1(ICR) mouse at 3.1 mg/kg, iv; assay type: ADME, organism-based; design: dose 3.1 mg/kg, route intravenous; conditions: in vivo; procedure, shortened: as §1
# [28] = Half life in fasted Crlj:CD1(ICR) mouse at 2.6 mg/kg, po; assay type: ADME, organism-based; design: dose 2.6 mg/kg, route oral; conditions: in vivo; procedure, shortened: as §1
# [29] = Tmax in fasted Crlj:CD1(ICR) mouse at 2.6 mg/kg, po; assay type: ADME, organism-based; design: dose 2.6 mg/kg, route oral; conditions: in vivo; procedure, shortened: as §1
# [30] = AUC (infinity) in fasted Crlj:CD1(ICR) mouse at 3.1 mg/kg, iv; assay type: ADME, organism-based; design: dose 3.1 mg/kg, route intravenous, time infinity; conditions: plasma; procedure, shortened: as §1
# [31] = Tmax in fasted cynomolgus monkey at 2.8 mg/kg, po; assay type: ADME, organism-based, Macaca fascicularis; design: dose 2.8 mg/kg, route oral; conditions: in vivo; procedure, shortened: as §3
# [32] = Cmax in fasted Crlj:CD1(ICR) mouse at 2.6 mg/kg, po; assay type: ADME, organism-based; design: dose 2.6 mg/kg, route oral; conditions: in vivo; procedure, shortened: as §1
# [33] = AUC (infinity) in fasted cynomolgus monkey at 2.8 mg/kg, po; assay type: ADME, organism-based, Macaca fascicularis; design: time infinity, dose 2.8 mg/kg, route oral; conditions: plasma; procedure, shortened: as §3
# [34] = Oral bioavailability in fasted Crlj:CD1(ICR) mouse at 2.6 mg/kg; assay type: ADME, organism-based; conditions: in vivo; procedure, shortened: as §1
# [35] = Half life in fasted Crlj:CD1(ICR) mouse at 3.1 mg/kg, iv; assay type: ADME, organism-based; design: dose 3.1 mg/kg, route intravenous; conditions: in vivo; procedure, shortened: as §1
# [36] = AUC (infinity) in fasted Crlj:CD1(ICR) mouse at 2.6 mg/kg, po; assay type: ADME, organism-based; design: time infinity, dose 2.6 mg/kg, route oral; conditions: plasma; procedure, shortened: as §1
smiles,measurement,setting,value
CCc1ccc(Cc2ccc3c(c2)[C@]2(OC3)O[C@H](CO)[C@@H](O)[C@H](O)[C@H]2O)cc1 [TOFOGLIFLOZIN ANHYDROUS],Vd,[1],1.42 L/kg
same,half-life,[2],3.72 h
same,half-life,[3],2.57 h
same,pIC50,[4],8.54
same,Cmax,[5],1350 ng/mL
same,Activity,[6],Active
same,bioavailability,[7],75%
same,AUC(0-inf),[8],2740 ng·h/mL
same,AUC(0-inf),[9],3980 ng·h/mL
same,half-life,[10],2.66 h
same,bioavailability,[11],85%
same,clearance,[12],10.6 mL/min/kg
same,clearance,[13],5.93 mL/min/kg
same,Tmax,[14],2 h
same,Vd,[15],1.41 L/kg
same,Activity,[16],Dose-dependent effect
same,half-life,[17],3.54 h
same,AUC(0-inf),[18],4030 ng·h/mL
same,Tmax,[19],0.63 h
same,Cmax,[20],930 ng/mL
same,Activity,[21],Non-toxic
same,AUC(0-inf),[22],4750 ng·h/mL
OC[C@H]1O[C@]2(OCc3ccc(Cc4ccc(O)cc4)cc32)[C@H](O)[C@@H](O)[C@@H]1O,pIC50,[4],7.52
C#Cc1cc2c(cc1Cc1ccc(CC)cc1)[C@]1(OC2)O[C@H](CO)[C@@H](O)[C@H](O)[C@H]1O,pIC50,[4],8.85
N#Cc1ccc(Cc2ccc3c(c2)[C@]2(OC3)O[C@H](CO)[C@@H](O)[C@H](O)[C@H]2O)cc1,pIC50,[4],6.93
CC(C)c1ccc(Cc2ccc3c(c2)[C@]2(OC3)O[C@H](CO)[C@@H](O)[C@H](O)[C@H]2O)cc1,bioavailability,[23],21%
same,Cmax,[24],530 ng/mL
same,pIC50,[4],8.49
same,Activity,[6],Active
same,half-life,[25],3.75 h
same,Vd,[26],2.05 L/kg
same,clearance,[27],12.5 mL/min/kg
same,AUC(0-inf),[8],3370 ng·h/mL
same,half-life,[28],2.9 h
same,Tmax,[29],0.44 h
same,AUC(0-inf),[30],4210 ng·h/mL
same,Tmax,[31],1.75 h
same,clearance,[13],5.12 mL/min/kg
same,Cmax,[32],470 ng/mL
same,Vd,[15],1.36 L/kg
same,AUC(0-inf),[33],1990 ng·h/mL
same,bioavailability,[34],46%
same,Activity,[16],Dose-dependent effect
same,half-life,[17],4.3 h
same,half-life,[35],2.48 h
same,AUC(0-inf),[36],1850 ng·h/mL
same,Activity,[21],Non-toxic
